Experimental data from ChEMBL document CHEMBL3091449, “Synthesis and antimicrobial profile of N-substituted imidazolium oximes and their monoquaternary salts against multidrug resistant bacteria” (2013).
In brackets after ≈: the same amount, converted by molar mass.

How the values were obtained:
Type in all cases: functional
Enterobacter cloacae [1] = test: Antibacterial activity against CTX-15 expressing Enterobacter cloacae isolate 51 after 18 to 24 hrs by two-fold broth microdilution assay
Aeromonas hydrophila [2] = test: Antibacterial activity against TEM-1/SHV-12 expressing Aeromonas hydrophila isolate 268 after 18 to 24 hrs by two-fold broth microdilution assay
Outline: (§1)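 CLSI two-fold broth microdilution was used. Compounds were dissolved in DMSO, brought to 10 mg/mL in medium, then serially diluted in Mueller Hinton broth over 400–0.09 µg/mL. Overnight MHB cultures were diluted to 10^6 CFU/mL, and 10 µL was added per well. Plates were incubated 18–24 h at 37 °C, then 0.2 mg/mL INT was added for 30 min at 37 °C. MIC was the lowest concentration with no visible growth or pink colour, triplicate.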

Enterobacter cloacae [3] = test: Antibacterial activity against TEM-1/SHV-12 expressing Enterobacter cloacae isolate 306 after 18 to 24 hrs by two-fold broth microdilution assay
Escherichia coli [4] = test: Antibacterial activity against […] expressing Escherichia coli isolate 235 after 18 to 24 hrs by two-fold broth microdilution assay
Outline: (§2)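 CLSI two-fold broth microdilution. Compounds dissolved in DMSO, 10 mg/mL stock, serially diluted to 400–0.09 µg/mL in Mueller Hinton broth. Wells inoculated with 10^6 CFU/mL bacteria and incubated 18–24 h at 37 °C. 0.2 mg/mL INT added for 30 min. MIC taken as the lowest concentration with no visible growth or pink colour. Triplicate.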

Kluyvera intermedia = test: Antibacterial activity against TEM-1/SHV-12/[…] expressing Enterobacter intermedius isolate 243 after 18 to 24 hrs by two-fold broth microdilution assay; outline: as §1
Escherichia coli [5] = test: Antibacterial activity against TEM-1/SHV-12 expressing Escherichia coli isolate 237 after 18 to 24 hrs by two-fold broth microdilution assay; outline: as §2
Aeromonas caviae [6] = test: Antibacterial activity against TEM-1/CTX-M-15 expressing Aeromonas caviae isolate 260 after 18 to 24 hrs by two-fold broth microdilution assay; outline: as §1
Acinetobacter baumannii = test: Antibacterial activity against SIM-1 expressing Acinetobacter baumannii isolate 170 after 18 to 24 hrs by two-fold broth microdilution assay; outline: as §2
Escherichia coli [7] = test: Antibacterial activity against […] expressing Escherichia coli isolate 4024 after 18 to 24 hrs by two-fold broth microdilution assay; outline: as §2
Enterobacter cloacae [8] = test: Antibacterial activity against TEM-1/CTX-M-15 expressing Enterobacter cloacae isolate 62 after 18 to 24 hrs by two-fold broth microdilution assay
[9] = tested on: Stenotrophomonas maltophilia; test: Antibacterial activity against […] expressing Stenotrophomonas maltophilia isolate 125 after 18 to 24 hrs by two-fold broth microdilution assay; outline: as §1
Pseudomonas aeruginosa [10] = test: Antibacterial activity against GIM-1 expressing Pseudomonas aeruginosa isolate 197 after 18 to 24 hrs by two-fold broth microdilution assay; outline: as §1
Klebsiella pneumoniae [11] = test: Antibacterial activity against TEM-1/SHV-12 expressing Klebsiella pneumoniae isolate 303 after 18 to 24 hrs by two-fold broth microdilution assay; outline: as §1
Aeromonas caviae [12] = test: Antibacterial activity against […] expressing Aeromonas caviae isolate 258 after 18 to 24 hrs by two-fold broth microdilution assay; outline: as §1
Staphylococcus aureus [13] = test: Antibacterial activity against Staphylococcus aureus ATCC 25923 assessed as diameter of zone of inhibition at 250 ug/disc after 24 hrs by disc diffusion method; details: ATCC 25923, 24 h, read-out: DIZ
Outline: (§3)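 Bacteria were grown overnight at 37 °C in TSB to about 10^6 cfu/mL, and 100 µL was spread on Mueller Hinton agar. Sterile 6 mm discs were each loaded with 25 µL of a 10 mg/mL stock in 96% ethanol, giving 250 µg/disc. Ethanol served as the negative control. Plates were incubated 24 h at 37 °C. Inhibition zone diameter was measured including the disc, in triplicate, as mean ± SE.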

Escherichia coli [14] = test: Antibacterial activity against Escherichia coli FNSST 982 assessed as diameter of zone of inhibition at 250 ug/disc after 24 hrs by disc diffusion method; details: FNSST 982, 24 h, read-out: DIZ; outline: as §3
Aeromonas hydrophila [15] = test: Antibacterial activity against Aeromonas hydrophila FNSST 014 assessed as diameter of zone of inhibition at 250 ug/disc after 24 hrs by disc diffusion method; details: FNSST 014, 24 h, read-out: DIZ; outline: as §3
Enterococcus faecalis [16] = test: Antibacterial activity against Enterococcus faecalis ATCC 29212 after 18 to 24 hrs by two-fold broth microdilution assay; outline: as §1
Aeromonas hydrophila [17] = test: Antibacterial activity against Aeromonas hydrophila FNSST 014 after 18 to 24 hrs by two-fold broth microdilution assay; outline: as §1
Pseudomonas aeruginosa [18] = test: Antibacterial activity against Pseudomonas aeruginosa FNSST 982 after 18 to 24 hrs by two-fold broth microdilution assay; outline: as §1
Pseudomonas aeruginosa [19] = test: Antibacterial activity against Pseudomonas aeruginosa FNSST 982 assessed as diameter of zone of inhibition at 250 ug/disc after 24 hrs by disc diffusion method; details: FNSST 982, 24 h, read-out: DIZ; outline: as §3
Escherichia coli [20] = test: Antibacterial activity against Escherichia coli FNSST 982 after 18 to 24 hrs by two-fold broth microdilution assay; outline: as §1
Bacillus cereus [21] = test: Antibacterial activity against Bacillus cereus ATCC 11778 after 18 to 24 hrs by two-fold broth microdilution assay; outline: as §1
Klebsiella pneumoniae [22] = test: Antibacterial activity against Klebsiella pneumoniae FNSST 011 after 18 to 24 hrs by two-fold broth microdilution assay; outline: as §1
Klebsiella pneumoniae [23] = test: Antibacterial activity against Klebsiella pneumoniae FNSST 011 assessed as diameter of zone of inhibition at 250 ug/disc after 24 hrs by disc diffusion method; details: FNSST 011, 24 h, read-out: DIZ; outline: as §3
Enterococcus faecalis [24] = test: Antibacterial activity against Enterococcus faecalis ATCC 29212 assessed as diameter of zone of inhibition at 250 ug/disc after 24 hrs by disc diffusion method; details: ATCC 29212, 24 h, read-out: DIZ; outline: as §3
Candida albicans = test: Antifungal activity against Candida albicans ATCC 10231 assessed as diameter of zone of inhibition at 250 ug/disc after 48 hrs by disc diffusion method; details: ATCC 10231, 48 h, read-out: DIZ
Outline: (§4)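 Fungi were grown overnight at 30 °C in Sabouraud dextrose broth to 10^4 cfu/mL, and 100 µL was spread on Sabouraud dextrose agar. 6 mm discs carried 250 µg (25 µL of a 10 mg/mL stock in 96% ethanol), with ethanol as the negative control. Incubation was at 30 °C for 48 h (yeast) or 72 h (molds). Zone diameter was read including the disc, in triplicate, mean ± SE.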

Clostridium perfringens [25] = test: Antibacterial activity against Clostridium perfringens FNSST 4999 assessed as diameter of zone of inhibition at 250 ug/disc after 24 hrs by disc diffusion method; details: FNSST 4999, 24 h, read-out: DIZ
Outline: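 Disc diffusion per CLSI: 100 µL of 10^6 cfu/mL bacterial suspension spread on Mueller Hinton agar. 6 mm discs loaded with 25 µL of 10 mg/mL compound stock in 96% ethanol (250 µg/disc); ethanol as negative control. Incubated 24 h at 37 °C. Inhibition zone diameter measured in mm including the disc, triplicate, reported as mean ± SE.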

Talaromyces funiculosus = test: Antifungal activity against Penicillium funiculosum FNSST 3724 assessed as diameter of zone of inhibition at 250 ug/disc after 72 hrs by disc diffusion method; details: FNSST 3724, 72 h, read-out: DIZ; outline: as §4
Clostridium perfringens [26] = test: Antibacterial activity against Clostridium perfringens FNSST 4999 after 18 to 24 hrs by two-fold broth microdilution assay; outline: as §2
Bacillus cereus [27] = test: Antibacterial activity against Bacillus cereus ATCC 11778 assessed as diameter of zone of inhibition at 250 ug/disc after 24 hrs by disc diffusion method; details: ATCC 11778, 24 h, read-out: DIZ; outline: as §3
Aspergillus fumigatus = test: Antifungal activity against Aspergillus fumigatus FNSST 3833 assessed as diameter of zone of inhibition at 250 ug/disc after 72 hrs by disc diffusion method; details: FNSST 3833, 72 h, read-out: DIZ; outline: as §4
Staphylococcus aureus [28] = test: Antibacterial activity against Staphylococcus aureus ATCC 25923 after 18 to 24 hrs by two-fold broth microdilution assay; outline: as §1

SMILES | MIC (Enterobacter cloacae [1]) [µg/mL] | zone of inhibition at 250 µg/disc (Staphylococcus aureus [13]) [mm] | zone of inhibition at 250 µg/disc (Escherichia coli [14]) [mm] | zone of inhibition at 250 µg/disc (Aeromonas hydrophila [15]) [mm] | MIC (Enterococcus faecalis [16]) [µg/mL] | MIC (Aeromonas hydrophila [17]) [µg/mL] | MIC (Pseudomonas aeruginosa [18]) [µg/mL] | zone of inhibition at 250 µg/disc (Pseudomonas aeruginosa [19]) [mm] | MIC (Escherichia coli [20]) [µg/mL] | MIC (Bacillus cereus [21]) [µg/mL] | MIC (Klebsiella pneumoniae [22]) [µg/mL] | zone of inhibition at 250 µg/disc (Klebsiella pneumoniae [23]) [mm] | zone of inhibition at 250 µg/disc (Enterococcus faecalis [24]) [mm] | zone of inhibition at 250 µg/disc (Candida albicans) [mm] | zone of inhibition at 250 µg/disc (Clostridium perfringens [25]) [mm] | zone of inhibition at 250 µg/disc (Talaromyces funiculosus) [mm] | MIC (Clostridium perfringens [26]) [µg/mL] | zone of inhibition at 250 µg/disc (Bacillus cereus [27]) [mm] | zone of inhibition at 250 µg/disc (Aspergillus fumigatus) [mm] | MIC (Staphylococcus aureus [28]) [µg/mL] | also measured
NC[C@H]1O[C@H](O[C@H]2[C@H](O)[C@@H](O[C@H]3O[C@H](CO)[C@@H](O)[C@H](N)[C@H]3O)[C@H](N)C[C@@H]2N)[C@H](N)C[C@@H]1O [TOBRAMYCIN] | > 32 |  |  |  |  |  |  |  |  |  |  |  |  |  |  |  |  |  |  |  | MIC (Aeromonas hydrophila [2]): 16 µg/mL (≈ 34.2 µM); MIC (Enterobacter cloacae [3]): 16 µg/mL (≈ 34.2 µM); MIC (Escherichia coli [4]): 16 µg/mL (≈ 34.2 µM); MIC (Kluyvera intermedia): > 32 µg/mL; MIC (Escherichia coli [5]): 64 µg/mL (≈ 137 µM); MIC (Aeromonas caviae [6]): 32 µg/mL (≈ 68.4 µM); MIC (Acinetobacter baumannii): 16 µg/mL (≈ 34.2 µM); MIC (Escherichia coli [7]): 32 µg/mL (≈ 68.4 µM); MIC (Enterobacter cloacae [8]): 32 µg/mL (≈ 68.4 µM); MIC [9]: 8 µg/mL (≈ 17.1 µM); MIC (Pseudomonas aeruginosa [10]): 16 µg/mL (≈ 34.2 µM); MIC (Klebsiella pneumoniae [11]): 2 µg/mL (≈ 4.28 µM); MIC (Aeromonas caviae [12]): 32 µg/mL (≈ 68.4 µM)
O/N=C/c1nccn1-c1ccc(F)cc1 |  | 12.4 | 14.8 | 15.3 | 25 (≈ 122 µM) | 25 (≈ 122 µM) | 50 (≈ 244 µM) | 9.8 | 25 (≈ 122 µM) | 50 (≈ 244 µM) | 100 (≈ 487 µM) | 10.3 | 12.2 | 18.9 | 8.6 | 18.6 | 100 (≈ 487 µM) | 14 | 15 | 100 (≈ 487 µM) | 
O/N=C/c1n(Cc2ccccc2)cc[n+]1Cc1ccccc1.[Br-] |  | 14.2 | 14.2 | 17.1 | 12.5 | 50 | 62.5 | 12.4 | 100 | 75 | 42 | 18.6 | 17.1 | 20.9 | 18.3 | 17.6 | 25 | 15.5 | 20.9 | 12.5 | 
O/N=C/c1nccn1-c1ccccc1 |  | 10.1 | 17.8 | 17.7 | 6.25 (≈ 33.4 µM) | 50 (≈ 267 µM) | 25 (≈ 134 µM) | 15.8 | 50 (≈ 267 µM) | 50 (≈ 267 µM) | 100 (≈ 534 µM) | 17.2 | 15.7 | 16.4 | 16.5 | 17.9 | 100 (≈ 534 µM) | 15.4 | 19.5 | 100 (≈ 534 µM) | 
C[C@@H](O)[C@H]1C(=O)N2C(C(=O)O)=C(SCCNC=N)C[C@H]12 [IMIPENEM ANHYDROUS] | 8 (≈ 26.7 µM) |  |  |  |  |  |  |  |  |  |  |  |  |  |  |  |  |  |  |  | MIC (Aeromonas hydrophila [2]): 0.06 µg/mL (≈ 0.2 µM); MIC (Enterobacter cloacae [3]): 0.25 µg/mL (≈ 0.835 µM); MIC (Escherichia coli [4]): 0.06 µg/mL (≈ 0.2 µM); MIC (Kluyvera intermedia): 0.12 µg/mL (≈ 0.401 µM); MIC (Escherichia coli [5]): 0.125 µg/mL (≈ 0.418 µM); MIC (Aeromonas caviae [6]): 2 µg/mL (≈ 6.68 µM); MIC (Acinetobacter baumannii): 8 µg/mL (≈ 26.7 µM); MIC (Enterobacter cloacae [8]): 0.25 µg/mL (≈ 0.835 µM); MIC [9]: 0.12 µg/mL (≈ 0.401 µM); MIC (Pseudomonas aeruginosa [10]): > 8 µg/mL; MIC (Klebsiella pneumoniae [11]): 0.12 µg/mL (≈ 0.401 µM); MIC (Aeromonas caviae [12]): 0.25 µg/mL (≈ 0.835 µM)
